Experiments:
[1] = tested on: Plasmodium berghei; assay: In vivo antimalarial activity against Plasmodium berghei in mice (Mus musculus) as maximum dose tested; format: functional
In short: (§1)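 Peters 4-day suppression test, mice in groups of five, P. berghei given intravenously. DFMO 2% in drinking water for four nights (Mon-Thu), starting about 4-6 h after infection. Analogues given intraperitoneally at 8:30, 12:30 and 16:30 on three consecutive days (Tue-Thu). Dose reported as highest tolerated, highest tested, or giving maximum response. Cures judged as survival beyond 4 months with parasite-free Giemsa blood smears.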

[2] = tested on: Plasmodium falciparum; assay: In vitro antimalarial activity against Plasmodium falciparum; format: functional, organism-based
In short: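 P. falciparum clone D6 (Sierra Leone strain) grown in human O+ erythrocytes, 1% erythrocyte suspension, starting parasitemia about 0.5%. Analogues dissolved in culture medium and filter-sterilized. After 24 h of exposure, [3H]hypoxanthine (1 µCi) was added and its incorporation measured after a further 18-24 h. IC50 is the concentration (µM) inhibiting incorporation by 50%.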

[3] = tested on: Plasmodium berghei; assay: In vivo antimalarial activity against Plasmodium berghei infected mice (Mus musculus) as cures surviving after 4 months; format: functional
In short: (§2)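 Standard 4-day suppression test: mice in groups of five infected intravenously with P. berghei; treatment began about 4-6 h after infection. Co-treatment with DFMO as 2% solution in drinking water for four nights, plus analogue given intraperitoneally three times daily (8:30, 12:30, 16:30) on three consecutive days. Cure means survival beyond 4 months with parasite-free Giemsa-stained blood smears on periodic examination.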

[4] = tested on: Plasmodium berghei; assay: In vivo antimalarial activity against Plasmodium berghei in mice (Mus musculus) as maximum dose tolerated; format: functional; in short: as §1
[5] = tested on: Plasmodium berghei; assay: In vivo antimalarial activity as increased survival (%max) against Plasmodium berghei in mice (Mus musculus); format: functional; in short: as §2
[6] = tested on: Plasmodium berghei; assay: In vivo antimalarial activity against Plasmodium berghei in mice (Mus musculus) as dose required for Emax; format: functional; in short: as §1

SMILES	IC50 [2]	also measured
Cl.Cl.Cl.Cl.Clc1ccc(CNCCCNCCCCCCCCNCCCNCc2ccc(Cl)cc2)cc1	0.5 µM	Cured [3]: 60%; Dose [4]: 3 mg/kg
Cl.Cl.Cl.Cl.c1ccc(CNCCCNCCCCCNCCCNCc2ccccc2)cc1	6.7 µM	Dose [1]: 30 mg/kg; Max increase [5]: 30%
CSc1ccc(CNCCCNCCCCCCCCNCCCNCc2ccc(SC)cc2)cc1	0.6 µM	
Clc1ccc(CNCCCNCCCCCCCNCCCNCc2ccc(Cl)cc2)cc1	1.4 µM	
NCCCNCCCCCCCNCCCNCc1ccccc1	330 µM	
Cl.Cl.Cl.Cl.c1ccc(CNCCCNCCCCCCCCNCCCNCc2ccccc2)cc1	0.8 µM	Cured [3]: 80%; Dose [6]: 10 mg/kg
Cl.Cl.Cl.Cl.c1ccc(CNCCCNCCCCCCCCCNCCCNCc2ccccc2)cc1	0.7 µM	Cured [3]: 60%; Dose [6]: 10 mg/kg
COc1ccc(CNCCCNCCCCCCCNCCCNCc2ccc(OC)cc2)cc1	2.5 µM	
c1ccc2c(CNCCCNCCCCCCCCNCCCNCc3cccc4ccccc34)cccc2c1	0.34 µM	
c1ccc(CNCCNCCCCCCCNCCNCc2ccccc2)cc1	1.4 µM	
Cl.Cl.Cl.Cl.c1ccc(CNCCNCCCCCCCCNCCNCc2ccccc2)cc1	0.3 µM	Dose [1]: 30 mg/kg; Max increase [5]: 45%
c1cc(CNCCCNCCCCCCCNCCCNCc2ccsc2)cs1	3.9 µM	
Cl.Cl.Cl.Cl.c1ccc(CNCCCNCCCCNCCCNCc2ccccc2)cc1	14 µM	Dose [1]: 30 mg/kg; Max increase [5]: 30%
COc1ccc(CNCCCNCCCCCCCCNCCCNCc2ccc(OC)cc2)cc1	1.3 µM	
Cl.Cl.Cl.Cl.c1ccc(CNCCCNCCCCCCCCCCNCCCNCc2ccccc2)cc1	0.5 µM	Cured [3]: 40%; Dose [4]: 3 mg/kg
Oc1ccc(CNCCCNCCCCCCCCNCCCNCc2ccc(O)cc2)cc1	5.7 µM	
Cl.Cl.Cl.Cl.c1ccc(CNCCCNCCCCCCCNCCCNCc2ccccc2)cc1	3 µM	Cured [3]: 100%; Dose [6]: 15 mg/kg
c1ccc(CCCNCCCNCCCCCCCNCCCNCCCc2ccccc2)cc1	0.3 µM	
CCc1ccc(CNCCCNCCCCCCCCNCCCNCc2ccc(CC)cc2)cc1	1.4 µM	

The next lines start with results.

IC50 [2]	SMILES	also measured
1.8 µM	CCc1ccc(CNCCCNCCCCCCCNCCCNCc2ccc(CC)cc2)cc1.Cl.Cl.Cl.Cl	Dose [1]: 30 mg/kg
0.5 µM	c1ccc(NCCCNCCCCCCCNCCCNc2ccccc2)cc1	
5.3 µM	Cl.Cl.Cl.Cl.c1ccc(CNCCCNCCCCCCNCCCNCc2ccccc2)cc1	Dose [1]: 30 mg/kg
1800 µM	NCCCNCCCCCCCCNCCCN	
1.9 µM	c1ccc(CCNCCCNCCCCCCCNCCCNCCc2ccccc2)cc1	
5.3 µM	c1ccc(CNCCCCNCCCCCCCCNCCCCNCc2ccccc2)cc1	
4.8 µM	CC(NCCCNCCCCCCCNCCCNC(C)c1ccccc1)c1ccccc1 (stereo unspecified)	
64 µM	NCCCNCCCCCCCCNCCCNCc1ccccc1	
4300 µM	NCCCNCCCCCCCNCCCN	
27 µM	Oc1ccc(CNCCCNCCCCCCCNCCCNCc2ccc(O)cc2)cc1	
4.5 µM	c1csc(CNCCCNCCCCCCCNCCCNCc2cccs2)c1	
4.5 µM	c1ccc(CNCCNCCCCCCNCCNCc2ccccc2)cc1	
0.3 µM	c1ccc(CNCCNCCCCCCCCCCNCCNCc2ccccc2)cc1	
2.6 µM	CC(CCNCCCCCCCNCCC(C)NCc1ccccc1)NCc1ccccc1.Cl.Cl.Cl.Cl (stereo unspecified)	Dose [1]: 100 mg/kg
20 µM	CS(=O)(=O)c1ccc(CNCCCNCCCCCCCCNCCCNCc2ccc(S(C)(=O)=O)cc2)cc1	
0.2 µM	Cl.Cl.Cl.Cl.c1ccc(CNCCCNCCCCCCCCCCCCNCCCNCc2ccccc2)cc1	Dose [4]: 10 mg/kg
3 µM	CSc1ccc(CNCCCNCCCCCCCNCCCNCc2ccc(SC)cc2)cc1	
1.8 µM	C(CCCNCCCNCC1CCCCC1)CCCNCCCNCC1CCCCC1	
30 µM	CCCCNCCCNCCCCCCCCNCCCNCCCC	
3.2 µM	c1ccc(CNCCCCNCCCCCCCNCCCCNCc2ccccc2)cc1	
86 µM	CS(=O)(=O)c1ccc(CNCCCNCCCCCCCNCCCNCc2ccc(S(C)(=O)=O)cc2)cc1	
> 20 µM	CC(N)CCNCCCCCCCNCCC(C)N (stereo unspecified)	

Source: ChEMBL document CHEMBL1125840, “Antimalarial polyamine analogues” (J Med Chem, 1991)
